Source: PubChem BioAssay (several laboratories)
Rpn11 inh = blocks the human proteasome subunit Rpn11 | hit rate 0.59% among 360,000 | human 26S proteasome, Ub4-pepOG fluorescence polarization; 20S core pre-blocked with epoxomicin | inhibition, % at 20 µM | O00487 | AID 588493;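 active = inhibition at 20 µM, scaled to each plate's controls, above about 33%, limit read from the data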
Target sequence (O00487 whole entry, looked up): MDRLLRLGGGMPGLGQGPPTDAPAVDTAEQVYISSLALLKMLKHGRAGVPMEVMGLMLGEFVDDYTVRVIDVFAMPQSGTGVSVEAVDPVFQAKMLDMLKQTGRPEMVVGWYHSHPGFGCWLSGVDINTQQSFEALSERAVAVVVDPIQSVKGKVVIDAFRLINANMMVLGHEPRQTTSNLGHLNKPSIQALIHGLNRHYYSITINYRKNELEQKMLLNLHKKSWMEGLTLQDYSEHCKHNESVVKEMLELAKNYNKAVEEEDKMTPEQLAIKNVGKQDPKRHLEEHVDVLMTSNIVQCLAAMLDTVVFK
PREPL inhibitor = inhibits the human prolyl oligopeptidase-like enzyme; recombinant PREPL, fluorescence polarization activity-based probe; inhibition, % at 5.96 µM; hit rate 0.68% among 320,000; in the data active = inhibition above about 43%;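 also: 0% = enzyme with DMSO and 100% = wells lacking enzyme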
TbMetRS inhib = Trypanosoma brucei MetRS inhibition | purified T. brucei MetRS, ATP depletion, Kinase-Glo luminescence | inhibition, % at 11.9 µM | hit rate 0.4% among 360,000;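 active = inhibition above a per-plate cutoff of the control wells' mean inhibition plus 3 SD, cut at about 5.5% in these data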;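 also: 0% = DMSO wells median and 100% = median of wells with control inhibitor compound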
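Measured by: Kinase-Glo luciferase luminescence reporting remaining unconsumed ATP. Material: purified T. brucei MetRS enzyme. Doses: 11.9 µM compound single dose, 0.9% DMSO. Medium: HEPES buffer containing pyrophosphatase, BSA, spermine, DTT. Times: 15 min preincubation, 2 h reaction, all 25 °C. Reagent: methionine, ATP and bulk E. coli tRNA.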
HNF4A DNA FP = change in binding of human HNF4 alpha to DNA; hit rate 0.3% among 360,000; AID 1224865; activity change, % at 10 µM; HNF4a-FITC DNA binding, fluorescence polarization, 1 h; in the data active = activity change above about 30%, passing the limit was not always enough
Neddylation inh = inhibitors of human cullin neddylation | hit rate 0.58% among 360,000 | AID 651699 | TR-FRET cullin neddylation, biochemical | inhibition, % at 25 µM; in the data active = inhibition above about 36%
CSN deneddyl inh = CSN deneddylation inhibition; Q92905; Purified CSN, SCF-Nedd8-OG deneddylation, fluorescence polarization; inhibition, % at 12.5 µM; hit rate 0.38% among 360,000;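 active = pattern-corrected inhibition above about 35%, with an unprinted fluorescence ratio check between 0.5 and 1.5, limit read from the data, passing the limit was not always enough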;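 also: 0% = enzyme with substrate and 100% = substrate without enzyme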
Target sequence (Q92905 whole entry, looked up, one chain of several): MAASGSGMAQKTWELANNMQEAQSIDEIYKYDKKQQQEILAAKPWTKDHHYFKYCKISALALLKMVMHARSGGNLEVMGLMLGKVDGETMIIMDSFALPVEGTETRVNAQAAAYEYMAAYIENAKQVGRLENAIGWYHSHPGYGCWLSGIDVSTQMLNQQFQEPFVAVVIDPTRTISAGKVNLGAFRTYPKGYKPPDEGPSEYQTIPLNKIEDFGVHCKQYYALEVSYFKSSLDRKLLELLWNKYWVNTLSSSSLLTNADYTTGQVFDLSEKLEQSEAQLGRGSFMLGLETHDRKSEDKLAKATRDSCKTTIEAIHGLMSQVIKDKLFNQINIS
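Material: human Csn5 produced in HEK293T cells; Input: enzyme 0.24 nM; Reagent: SCFSkp2-Nedd8OG substrate at 10 nM final; Dosing: 12.5 µM compound; Incubation: 90 min reaction at room temperature; Detection: fluorescence polarization of the substrate; Evaluation: % inhibition of substrate cleavage by Csn5; Control set: substrate-only high control, full reaction low control.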
Neddyl conf = confirmation of human cullin neddylation inhibitors; hit rate 13% among 1,800; shares compounds with Neddylation inh; calls only at 25 µM; TR-FRET cullin neddylation biochemical assay; in the data active = inhibition above about 40%;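 also: neddylation substrate is the cullin 1 ring ligase complex with SKP2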
An asterisk follows results filed as active; i = inactive; . = no result shown; + = active, no number. Most compounds without a hit are left out; they make up all but 2.4% or so of the library.

SMILES | Rpn11 inh | PREPL inhibitor | TbMetRS inhib | HNF4A DNA FP | Neddylation inh | CSN deneddyl inh | Neddyl conf
CC(Nc1nc(-c2ccc(F)cc2)cs1)c1nc2cc(Cl)c(Cl)cc2n1CCCO (stereo unspecified) | -11.3 | 12.1 | -0.3 | 2.8 | 0.7 | 2.4 | .
NC(=O)N/N=C\c1cc(Br)ccc1O | 4.9 | -0.9 | -0.3 | 1.4 | 41.3* | -1.9 | i
O=C1c2ccc(-c3ccc4c(c3)C(=O)N(CCCO)C4=O)cc2C(=O)N1CCCO | 0.7 | 9.0 | 4.8 | -3.7 | 53.8* | -0.3 | i
CC(C)CN1C(=O)c2ccc(NC(=O)C3CC3)cc2C1=O | -3.7 | -3.5 | -0.1 | -0.7 | 41.4* | 1.4 | i
O=c1cc2oc3cc(O)c(O)cc3c(-c3ccccc3O)c-2cc1O | -135.1 | . | 0.8 | -29.5 | -10.0 | 27.6 | .
COc1ccccc1C(=O)NNC(=O)C1CC=CCC1 (stereo unspecified) | 2.1 | 19.1 | -0.6 | 0.8 | 3.5 | -1.2 | .
O=C(Nc1ccccc1[N+](=O)[O-])OCC=Cc1ccccc1 | 5.7 | . | -0.3 | 2.3 | -6.8 | -1.5 | .
Cc1ccc(-n2c(SCC(=O)OC(C)C)nnc2-c2ccncc2)cc1 | -7.5 | 16.0 | -2.5 | -0.3 | 40.7* | 2.5 | i
Cc1cccc(C)c1NC(=O)C(C1CC1)n1c(=O)c(-c2ccccc2)nc2ccccc21 (stereo unspecified) | . | . | 0.0 | -0.4 | 54.9* | -6.3 | +
COc1cc(/C=C(\NC(C)=O)C(=O)Nc2cccc(O)c2)ccc1OC(C)=O | 7.2 | 21.4 | 0.1 | 37.0* | -5.9 | 1.4 | .
c1nc2sc3c(c2c2nnnn12)CCC3 | -1.2 | 3.9 | -0.5 | -1.2 | 41.0* | 2.4 | i
O=C(c1cc(C2CC2)nn1-c1ccccc1)N1CCN(Cc2c(F)cccc2Cl)CC1 | 1.6 | 5.8 | -0.5 | -1.1 | -14.3 | -5.3 | .
Cc1cc(C)c(S(=O)(=O)c2ccccc2)c(OC(=O)c2ccc(Cl)cc2Cl)n1 | 3.7 | -6.8 | 0.3 | -6.1 | 0.1 | 6.0 | .
O=C(N/N=C\c1c(O)ccc2ccccc12)c1ccc(O)cc1 | 6.0 | 12.5 | -0.5 | 1.1 | 25.5 | 7.3 | .
N=c1n(CCN2CCCCC2)c2ccccc2n1CC(=O)c1ccc(Cl)c(Cl)c1 | -5.1 | 43.2* | -1.0 | -0.6 | 9.6 | -1.1 | .
CC(Oc1ccccc1F)c1ccnc2nc(/N=C/N(C)C)nn12 (stereo unspecified) | -9.9 | 8.3 | 0.0 | -2.9 | 47.1* | -0.6 | i
O=C(C[n+]1cc(-c2ccccc2)n2c1CCCCC2)c1ccc(Cl)cc1 | 2.4 | 40.1 | 0.2 | 0.9 | 7.8 | 4.1 | .
C/C(=N\NC(=O)c1ccc(N2CCCC2=O)cc1)c1ccc(O)cc1O | -4.2 | 2.0 | -0.6 | -0.4 | 62.7* | -5.5 | i
Cc1ccsc1CN(C)CC(=O)Nc1ccccc1C(=O)NC1CC1 | -3.3 | 2.9 | -0.3 | -0.1 | -1.4 | 1.0 | .
COc1ccc(OC)c(/C=C2\S/C(=N/NC(=O)c3ccc4ccccc4c3)NC2=O)c1 | . | 17.5 | -0.2 | 1.3 | 47.8* | 51.1* | .
CC(=O)c1ccc(C(=O)Nc2ccc3c(c2)C(=O)NC3=O)cc1 | -10.1 | -8.4 | 0.0 | -0.5 | 44.8* | 11.2 | i
Cc1ccc(C(C)C)cc1S(=O)(=O)Nc1cccnc1 | 1.7 | 4.9 | -0.3 | -1.2 | 5.2 | -0.9 | .
Cc1ccc(-c2nn(-c3ccccc3)cc2C2CC(c3cccs3)=NN2C(=O)CCCC(=O)O)cc1 (stereo unspecified) | 10.1 | -11.8 | 0.4 | 0.5 | . | 0.5 | .
O=C(O)CCC(=O)N1N=C(c2cccs2)CC1c1cn(-c2ccccc2)nc1-c1ccccc1 (stereo unspecified) | 8.8 | 2.8 | -1.4 | 5.9 | 40.4* | 4.1 | .
Cc1ccc(S(=O)(=O)Nc2ccc(Cl)cc2O)cc1 | . | . | -0.7 | 2.3 | -7.3 | -0.7 | .
SMILES | Rpn11 inh | PREPL inhibitor | TbMetRS inhib | HNF4A DNA FP | Neddylation inh | CSN deneddyl inh | Neddyl conf
COc1cccc(N=Nc2c(N)[nH][nH]c2=O)c1 | 2.3 | 2.7 | -0.1 | 2.6 | -29.4 | -14.2 | .
C(=C\c1ccccc1)/CN1CCN(C(c2nnnn2C2CCCC2)C2CC2)CC1 (stereo unspecified) | 5.7 | . | 0.1 | 0.2 | 1.0 | -0.7 | .
COc1ccccc1-n1c(SCC(=O)Nc2ccc(NC(C)=O)cc2)nc2c([nH]c3ccccc32)c1=O | -11.4 | 4.6 | 1.0 | -0.6 | -10.9 | 1.7 | .
Cc1cccc(Cn2c(-c3ccc[nH]c3=O)nc3ccccc32)c1 | -5.0 | 19.2 | -1.2 | -2.9 | . | 0.9 | .
COc1ccccc1-c1nc(C(=O)NCC2CCCO2)cc2c1[nH]c1ccccc12 (stereo unspecified) | 13.9 | -0.6 | -0.7 | 4.7 | 31.0 | 3.7 | .
Cc1c(OCc2nn[nH]n2)ccc2c3c(c(=O)oc12)CCC(C)C3 (stereo unspecified) | -4.3 | -13.6 | 0.3 | -5.4 | 47.0* | 3.6 | i
O=C1OC[C@@H]2CCCN2C(=O)[C@@H](CC(=O)N(CCO)Cc2ccccc2)C/C=C\C[C@@H]1Cc1ccc(F)cc1 | -3.2 | 26.8 | 0.1 | -0.6 | -5.4 | -0.8 | .
N#Cc1c2c(c(NCCOCCO)n3c1nc1ccccc13)CCCC2 | 4.3 | 4.0 | -0.6 | -3.2 | 48.7* | 0.3 | +
COCCCNC(=S)NNC(=O)c1ccc(C(C)(C)C)cc1 | 1.3 | -2.7 | -1.0 | 1.4 | 2.4 | -0.1 | .
NC(=O)/C(=C/c1ccco1)C(N)=S | -22.0 | 10.1 | -0.1 | -10.9 | 68.1* | 8.6 | i
O=C(N/N=C/c1c[nH]c2ccccc12)c1cc(Cl)ccc1O | -5.9 | 22.1 | -0.3 | 0.1 | 49.8* | 3.6 | i
CCCCc1c(O)n2c(nc3ccccc32)[nH]c1=O | 0.1 | 1.0 | 0.5 | 2.1 | 60.0* | 3.1 | +
N#C/C(=C\c1c(Cl)cccc1Cl)c1nc2ccccc2[nH]1 | 5.1 | 17.6 | -0.3 | 0.4 | 46.0* | -2.5 | +
O/C(=C\c1ccc2ccccc2n1)c1ccc(O)cc1O | . | 5.6 | -0.7 | 64.9* | -57.6 | 37.5 | .
CCOC(=O)c1cc2occc2n1Cc1ccc(F)cc1 | 6.4 | -8.6 | 0.2 | -0.4 | 7.6 | 5.8 | .
COc1ccc(NC(=O)NNC(=O)c2ccc3ccccc3c2O)cc1OC | 0.5 | 8.7 | -0.3 | 0.2 | 34.6* | -0.8 | i
c1cc(-c2cc3nc(NC4CCCCC4)ccn3n2)ccc1OCCN1CCOCC1 | 11.0 | . | -0.3 | -1.0 | . | 0.8 | .
O=C(NCc1ccc(F)cc1)c1cc2ccccc2o1 | 6.6 | 3.7 | 0.0 | 2.8 | 10.1 | -1.9 | .
CC(C)(C)c1ccc(C(=O)Nc2ccc3c(c2)C(=O)NC3=O)cc1 | -2.9 | -0.4 | -0.8 | 2.5 | . | -7.9 | .
